Measured values from ChEMBL document CHEMBL4665651, “Design, synthesis, and biological evaluation of some novel 4-aminoquinazolines as Pan-PI3K inhibitors” (Bioorg Med Chem, 2019).

What was measured:
MCF7 [1] = experiment: Induction of apoptosis in human MCF7 cells assessed as viable cells at 0.2 uM incubated for 48 hrs by annexin V-FITC and propidium iodide staining based flow cytometry analysis (reference value: 87.7 %); type: functional; details: read-out: Activity
MCF7 [2] = experiment: Induction of apoptosis in human MCF7 cells assessed as early apoptotic cells at 0.2 uM incubated for 48 hrs by annexin V-FITC and propidium iodide staining based flow cytometry analysis (reference value: 2.7 %); type: functional
L02 = experiment: Cytotoxicity against human L02 cells assessed as reduction in cell viability incubated for 72 hrs by SRB assay; type: cell-based; details: L02, 72 h
How it was run: (§1)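 Normal cells exposed to a range of compound concentrations for 72 h at 37 °C in 5% CO₂. Cells TCA-fixed and viability read by SRB protein staining, normalized to day-0 and negative-control OD. IC50 from non-linear regression; values are means of triplicate measurements.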

MCF7 [3] = experiment: Induction of apoptosis in human MCF7 cells assessed as necrotic cells at 0.4 uM incubated for 48 hrs by annexin V-FITC and propidium iodide staining based flow cytometry analysis (reference value: 0.3 %); type: functional
HCT-116 = experiment: Antiproliferative activity against human HCT-116 cells assessed as reduction in cell viability incubated for 72 hrs by SRB assay; type: functional, cell-based; details: HCT-116, 72 h
MCF7 [4] = experiment: Induction of apoptosis in human MCF7 cells assessed as late apoptotic cells at 0.2 uM incubated for 48 hrs by annexin V-FITC and propidium iodide staining based flow cytometry analysis (reference value: 9.2 %); type: functional
HUVEC = experiment: Cytotoxicity against HUVEC cells assessed as reduction in cell viability incubated for 72 hrs by SRB assay; type: cell-based; details: Homo sapiens; how it was run: as §1
[5] = biological target: Epidermal growth factor receptor (Homo sapiens, UniProt P00533); experiment: Inhibition of EGFR (unknown origin) using FAM-labeled peptide as substrate incubated for 10 mins followed by substrate addition and measured after 1 hr by mobility shift assay
How it was run: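 Mobility shift assay in 50 mM HEPES pH 7.5, 10 mM MgCl₂, 2 mM DTT, 0.0015% Brij35. Compound in 10-point DMSO dilution, run in duplicate. Enzyme preincubated with compound 10 min at room temperature. FAM-labeled peptide and ATP then added and reaction run at 28 °C for 1 h. Stopped with EDTA buffer; conversion turned into percent inhibition and fitted to a Hill equation for IC50.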

[6] = biological target: Phosphatidylinositol 4,5-bisphosphate 3-kinase catalytic subunit gamma isoform (Homo sapiens, UniProt P48736); experiment: Inhibition of PI3Kgamma (unknown origin) using lipid as substrate incubated for 15 mins followed by substrate addition and measured after 60 mins ADPGloTM reagent based assay
How it was run: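 ADP-Glo luminescent readout of ADP formed. Isoforms tested: p110α/p85α, p110β/p85α, p120γ and p110δ/p85α, each in PI3K reaction buffer with lipid substrate. Enzyme preincubated with compound for 15 min at room temperature. Reaction started with 250 μM ATP stock and run 60 min at room temperature. ADP-Glo reagent added for 40 min, then detection reagent for 40 min. IC50 from normalized nonlinear dose–response fit.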

MCF7 [7] = experiment: Inhibition of colony formation in human MCF7 cells at 0.2 to 0.8 uM incubated for 72 hrs by crystal violet staining based assay; type: functional, cell-based; details: dose microM 0.2-0.8, time 72.0 hrs
How it was run: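 MCF-7 cells seeded at 3×10³ cells per well in 6-well plates. Exposed to 0, 0.2, 0.4 or 0.8 μM for 72 h, then grown one week in drug-free medium. Colonies stained with crystal violet and photographed.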

MCF7 [8] = experiment: Antiproliferative activity against human MCF7 cells assessed as reduction in cell viability incubated for 72 hrs by SRB assay; type: functional, cell-based; details: MCF7, 72 h
How it was run: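 Cell lines grown at 37 °C in 5% CO₂: A549 in RPMI1640, MCF-7 in DMEM, each with 10% FBS plus penicillin/streptomycin/amphotericin B. Cells exposed to a range of compound concentrations for 72 h, then TCA-fixed and SRB-stained. Growth inhibition = 100 − 100×(OD sample − OD day 0)/(OD negative control − OD day 0). IC50 from non-linear regression of percent growth against concentration.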

Sequence of Phosphatidylinositol 4,5-bisphosphate 3-kinase catalytic subunit gamma isoform (P48736 whole entry, canonical isoform): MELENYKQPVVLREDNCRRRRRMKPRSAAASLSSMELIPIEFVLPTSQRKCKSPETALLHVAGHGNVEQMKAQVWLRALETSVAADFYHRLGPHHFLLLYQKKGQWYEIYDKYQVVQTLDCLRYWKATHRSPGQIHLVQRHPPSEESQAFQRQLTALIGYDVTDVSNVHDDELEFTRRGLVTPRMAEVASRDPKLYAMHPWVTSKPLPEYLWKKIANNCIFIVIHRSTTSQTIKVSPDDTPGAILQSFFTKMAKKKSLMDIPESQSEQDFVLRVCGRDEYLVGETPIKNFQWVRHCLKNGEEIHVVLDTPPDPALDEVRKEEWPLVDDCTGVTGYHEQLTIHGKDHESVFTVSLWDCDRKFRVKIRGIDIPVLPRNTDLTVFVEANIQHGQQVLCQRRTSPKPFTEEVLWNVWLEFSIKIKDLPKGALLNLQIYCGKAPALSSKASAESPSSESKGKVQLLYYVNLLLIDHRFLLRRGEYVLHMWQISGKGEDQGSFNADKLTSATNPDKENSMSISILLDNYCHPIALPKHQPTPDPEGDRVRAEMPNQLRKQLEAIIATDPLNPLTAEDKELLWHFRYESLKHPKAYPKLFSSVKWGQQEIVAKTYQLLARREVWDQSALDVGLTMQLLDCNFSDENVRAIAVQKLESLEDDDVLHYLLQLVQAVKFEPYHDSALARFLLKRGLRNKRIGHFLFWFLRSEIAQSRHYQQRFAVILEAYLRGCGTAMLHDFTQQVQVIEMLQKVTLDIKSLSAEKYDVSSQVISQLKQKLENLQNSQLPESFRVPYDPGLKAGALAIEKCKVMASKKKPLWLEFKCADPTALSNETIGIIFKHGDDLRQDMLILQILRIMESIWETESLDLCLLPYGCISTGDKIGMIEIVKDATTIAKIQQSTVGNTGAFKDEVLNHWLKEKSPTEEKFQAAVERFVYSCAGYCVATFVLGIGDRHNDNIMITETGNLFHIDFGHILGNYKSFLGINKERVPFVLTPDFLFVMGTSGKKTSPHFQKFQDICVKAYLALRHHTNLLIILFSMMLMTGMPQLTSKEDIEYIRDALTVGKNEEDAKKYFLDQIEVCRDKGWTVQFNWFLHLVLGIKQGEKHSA
Sequence of Epidermal growth factor receptor (P00533 whole entry): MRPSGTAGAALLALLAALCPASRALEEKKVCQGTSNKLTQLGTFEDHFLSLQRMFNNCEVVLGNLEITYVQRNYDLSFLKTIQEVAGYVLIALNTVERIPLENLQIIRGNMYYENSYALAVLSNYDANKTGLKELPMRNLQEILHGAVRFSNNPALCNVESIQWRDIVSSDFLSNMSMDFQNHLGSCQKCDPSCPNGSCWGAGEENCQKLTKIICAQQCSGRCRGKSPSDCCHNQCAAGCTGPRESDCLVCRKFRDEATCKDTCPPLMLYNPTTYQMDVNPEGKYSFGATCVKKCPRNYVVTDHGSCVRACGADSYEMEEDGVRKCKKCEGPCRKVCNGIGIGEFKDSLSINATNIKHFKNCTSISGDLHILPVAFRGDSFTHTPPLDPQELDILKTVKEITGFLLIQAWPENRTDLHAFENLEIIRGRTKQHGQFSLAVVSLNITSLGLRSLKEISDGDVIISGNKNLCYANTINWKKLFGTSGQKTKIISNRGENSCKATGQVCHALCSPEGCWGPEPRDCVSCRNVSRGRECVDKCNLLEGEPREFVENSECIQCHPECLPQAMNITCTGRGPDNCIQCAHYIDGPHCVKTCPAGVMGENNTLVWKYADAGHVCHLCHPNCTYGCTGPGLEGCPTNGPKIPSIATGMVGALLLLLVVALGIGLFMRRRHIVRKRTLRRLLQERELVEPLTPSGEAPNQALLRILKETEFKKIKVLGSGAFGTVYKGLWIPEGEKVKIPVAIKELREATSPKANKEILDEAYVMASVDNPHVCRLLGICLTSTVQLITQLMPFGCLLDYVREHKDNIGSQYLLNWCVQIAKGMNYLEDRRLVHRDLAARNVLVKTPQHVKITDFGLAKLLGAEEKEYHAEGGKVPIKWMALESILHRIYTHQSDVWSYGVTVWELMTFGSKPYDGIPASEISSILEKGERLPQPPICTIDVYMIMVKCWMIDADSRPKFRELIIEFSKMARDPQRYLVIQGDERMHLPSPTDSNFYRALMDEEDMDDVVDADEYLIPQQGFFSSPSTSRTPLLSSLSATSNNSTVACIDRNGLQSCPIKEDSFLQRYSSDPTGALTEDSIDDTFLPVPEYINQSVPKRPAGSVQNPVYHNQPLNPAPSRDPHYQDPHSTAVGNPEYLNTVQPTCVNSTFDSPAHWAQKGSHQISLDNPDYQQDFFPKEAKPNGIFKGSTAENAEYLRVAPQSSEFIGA

IC50 (HCT-116): 330 nM | IC50 [5]: > 10000 nM | IC50 [6]: 0.58 nM | IC50 (MCF7 [8]): 220 nM
Compound: COc1ncc(-c2ccc3ncnc(Nc4cnn(CCO)c4)c3c2)cc1NS(=O)(=O)c1ccc(F)cc1F
viability at 0.2 µM (MCF7 [1]): 74.7% | Activity (MCF7 [2]): 2.8% | IC50 (L02): 60000 nM | Activity (MCF7 [3]): 2.6% | Activity (MCF7 [4]): 20.6% | IC50 (HUVEC): 19600 nM | inhibition (MCF7 [7]): Dose-dependent effect
